Screening data (PubChem BioAssay)
Sampled rows, rich in hits. Any-hit rate of the full collection: about 2%.
CDK5 inh – inhibitors of human CDK5/p35 kinase, primary screen, biochemical, single concentration; Cyclin-dependent kinase 5 (Homo sapiens) + Cyclin-dependent kinase 5 activator 1 (Homo …; Recombinant CDK5/p35, ADP-Glo luminescence, 60 min; inhibition, % at 10 µM; actives 0.01% (n = 330,000);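 active = highest replicate inhibition of at least 50% and at least 75% of replicates reaching 50%; inconclusive = only one of the two criteria met; inactive = both criteria failed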;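 note: plate controls were DMSO neutral control for no effect and GW8510 at 10 µM for full effect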
SR-BI DiI-HDL act – activators of SR-BI mediated DiI-HDL uptake, primary screen, ldlA[mSR-BI] CHO cells, DiI fluorescence; activation, % at 12.5 µM; actives 0.096% (n = 320,000); 3 h; 100 = double the neutral-control signal;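 active = mean replicate activation of at least 60% and every replicate at or above 60%; inconclusive = mean or all-replicate condition met, but not both; inactive = mean below 60% and not all replicates reaching 60%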;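 note: 0% = median plate neutral-control signal and 100% = twice that signal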
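system = CHO ldlA[mSR-BI] cells, LDL receptor-null, SR-BI overexpressing | medium = Ham's F12 with 0.5% BSA, HEPES 25 mM, pH 7.4 | probe or stimulus = DiI-HDL 10 µg/mL | compound dosing = single-point compound dose | incubation = compound exposure 3 h, 37 °C | technique = DiI fluorescence, bottom read | read-out = cell-associated DiI fluorescence as measure of HDL uptake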
SR-BI DiI inh – inhibitors of SR-BI mediated HDL lipid uptake, primary screen, ldlA[mSR-BI] cells, fluorescence, single point; AID 488896, 2010; Scavenger receptor class B member 1 (Mus musculus), Q61009; ldlA[mSR-BI] CHO cells, DiI-HDL uptake fluorescence, 3 h; actives 0.96% (n = 320,000); inhibition, % at 12.5 µM;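 active = mean replicate inhibition of at least 70% and a set share of replicates each scoring 70 or more; inconclusive = meets just one of the two criteria; inactive = fails both criteria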;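 note: 0% = median of neutral control wells and 100% = median of positive control wells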
dFosB act – activators of delta FosB homodimer, primary screen, biochemical, fluorescence polarization, TAMRA-CDK5 oligo, single point. purified delta FosB; percent of positive-control signal above neutral wells. activation, % at 25 µM. actives 0.99% (n = 340,000). AID 493131, 2011;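 active = mean activation above about 17%, with every replicate also reaching it, limit read from the data, passing the limit was not always enough; inconclusive = only one of the two conditions met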
Target sequence (P13346 whole entry, looked up): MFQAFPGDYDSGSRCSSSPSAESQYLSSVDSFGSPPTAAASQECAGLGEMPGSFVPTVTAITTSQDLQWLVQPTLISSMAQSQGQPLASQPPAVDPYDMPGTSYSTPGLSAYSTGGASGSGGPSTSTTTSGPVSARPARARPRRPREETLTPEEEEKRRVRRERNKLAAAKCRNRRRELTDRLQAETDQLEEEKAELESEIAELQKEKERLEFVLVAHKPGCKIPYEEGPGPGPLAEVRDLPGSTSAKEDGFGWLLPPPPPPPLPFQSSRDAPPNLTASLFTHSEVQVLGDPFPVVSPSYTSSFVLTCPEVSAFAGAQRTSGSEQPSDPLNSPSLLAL
Active calls of the source: *; u = inconclusive; x = not tested or not shown.

SMILES	CDK5 inh	SR-BI DiI-HDL act	SR-BI DiI inh	dFosB act
CCOc1ccc2oc(C(=O)O)c(C)c2c1	-3	24	-24	3
COc1cc(NC(=O)c2cc([N+](=O)[O-])ccc2N2CCOCC2)ccc1NC(=O)c1ccco1	-1	-80	80*	0
Cc1noc(C)c1NC(=O)Nc1cccc2c1O[C@H](CN(C)C(=O)Nc1ccc(C(F)(F)F)cc1)[C@@H](C)CN([C@H](C)CO)C2=O	-1	-79	79*	0
CC(C)C(NC(=O)c1ccc(F)cc1)C(=O)Nc1cccnc1 (stereo not drawn)	0	13	-13	-7
COC(=O)C1=CN(c2ccc(F)cc2)C=C(C(=O)OC)C1c1ccc([N+](=O)[O-])cc1	0	-61	61	-9
COc1ccc(S(=O)(=O)N2CCOCC2)cc1NC(=O)c1cccs1	-2	9	-9	-12
O=C(Nc1cccnc1)c1cc(-c2ccc(Br)cc2)nc2ccccc12	-1	-87	87*	-11
CC1(C)C2CCC13CS(=O)(=O)N[C@@H]3C2 (stereo partly drawn)	3	118*	-118	8
COc1ccc(/C=N/NC(=O)CNC(=O)/C=C/c2ccccc2OC)cc1	0	x	x	-9
COc1ccc(CC(=O)Nc2cccc(S(=O)(=O)N3CCCC3)c2)cc1OC	2	-10	10	-7
CC(=O)Nc1ccc(NC(=O)c2nc(S(=O)(=O)Cc3ccccc3)ncc2Cl)cc1	1	14	-14	1
CCC1(c2ccc(F)cc2)NC(=O)NC1=O (stereo not drawn)	0	26	-26	4
COc1ccccc1NS(=O)(=O)c1ccc(C(=O)N2CCN(c3ccccc3)CC2)cc1	-1	14	-14	-14
Cc1ccc(NC(=O)NNC(=O)c2cc3ccccc3cc2O)cc1	-7	x	37	93*
COc1cc2c3nnc(-c4ccc(F)cc4)c-3cn(Cc3cccc(F)c3)c2cc1OC	0	46	-46	38*
O=C1C=C(c2cc3ccccc3o2)C[C@@H](c2ccc(F)cc2)C1	1	-44	44	4
COc1cc(/C=N/N=C(N)N)ccc1OCc1ccc(Cl)cc1	1	10	-10	59*
CC(NC(=O)COC(=O)c1cc([N+](=O)[O-])ccc1N1CCOCC1)c1ccc(F)cc1 (stereo not drawn)	-1	-32	32	-7
COc1ccc(N2CCN(CCCNC(=O)C3CCC(CNc4nc(=S)[nH]c5ccccc45)CC3)CC2)cc1 (stereo not drawn)	-1	-46	46	-1
CCOc1cc(S(=O)(=O)NCCCN2CCOCC2)ccc1F	1	1	-1	5
COc1ccc(Nc2nc(NCc3ccco3)nc(N/N=C/c3ccc(O)cc3)n2)cc1	-5	-42	42	42*
O=C(CCN1C(=O)/C(=C/c2ccccc2Cl)SC1=S)NC1C=CS(=O)(=O)C1 (stereo not drawn)	0	-27	27	28*
O=C(Nc1ccccc1)Nc1sccc1-c1nc2ccccc2s1	-2	-60	60	-3
CCOc1cc(/C=C2/C(=N)N3C=CSC3=NC2=O)ccc1OCCCOc1ccccc1C	-2	-102	102*	-4
O=C(NCc1ccc2c(c1)OCO2)c1ccc(CS(=O)Cc2ccc(Cl)cc2)o1 (stereo not drawn)	0	x	35	-6
SMILES	CDK5 inh	SR-BI DiI-HDL act	SR-BI DiI inh	dFosB act
CCc1nnc(NC(=O)c2ccc(-c3cc(C(F)(F)F)ccc3Cl)o2)s1	-4	-25	25	-7
Cc1ccc(N2CCN(S(=O)(=O)c3c(C)noc3C)CC2C)cc1 (stereo not drawn)	-3	-56	56	-6
O=C(/C=C/c1ccc(Cl)c([N+](=O)[O-])c1)Nc1ccc(N2CCCC2)cc1	0	-69	69	28*
COc1ccccc1-n1cnc2cc(NCc3ccccc3O)ccc21	0	-10	10	-7
Cc1cccc(NC(=O)c2sc3nc4c(c(-c5cccs5)c3c2N)CN(C)CC4)c1	0	-83	83*	-13
COc1c2c(cc3oc(=O)c4c5ccc(O)cc5oc4c13)OC(C)(C)CC2	-1	-89	89*	6
O=C1C=C(c2ccc(F)cc2OCc2ccccc2)C[C@@H](c2ccc(F)cc2)C1	-1	-75	75*	0
Cc1cccc(NC(=O)c2cc(-c3cc(C)c(C)cc3O)n[nH]2)c1	-1	14	-14	-5
CN1CCN(C(=O)c2cc(-c3cccc(Cl)c3)on2)CC1	-2	18	-18	-4
Cn1nc(CC(=O)N2CCN(c3ccccc3)CC2)c2ccccc2c1=O	-2	6	-6	-8
Cc1nn2c(N3CCCC3)cc(C(C)C)nc2c1-c1ccccc1	-1	-74	74*	-9
CC/C(=N\Nc1ccccc1[N+](=O)[O-])c1ccc(O)cc1	-6	1	-1	-13
NC1=NC(c2cn(-c3ccccc3)nc2-c2cccs2)n2c(nc3ccccc32)N1 (stereo not drawn)	0	6	-6	37*
CN(C)c1nc(N/N=C/c2ccccc2O)nc(Nc2ccc(F)cc2)n1	1	-37	37	60*
O=C(COC(=O)CNC(=O)c1sc2ccccc2c1Cl)Nc1cc(Cl)cc(Cl)c1	-3	-8	8	167*
N#Cc1c(NC(=O)CSC2=NCCS2)sc2c1CCCC2	0	-82	82*	0
O=C(Cn1nnc(-c2ccc(Cl)cc2)n1)N1CCN(C(=O)c2ccco2)CC1	0	-11	11	-16
CCOc1cc(CNc2ccccc2)cc(Br)c1OCc1ccc(F)cc1	x	-74	74*	-8
COc1ccc(/C=C\C(=O)NCC(=O)N/N=C/c2ccc(O)cc2O)cc1	10	x	x	-5
Cn1c(SCC(=O)N/N=C/C=C/c2ccccc2[N+](=O)[O-])nc2ccccc21	0	-14	14	5
C/C(=C\CNc1ncnc2nc[nH]c12)CO	0	13	-13	-4
COc1ccc(-c2cn3c(C)c(C(=O)Nc4cc(NC(C)=O)ccc4OC)sc3n2)cc1	1	-75	75*	-12
Cc1snc(SCc2ccc(Cl)cc2)c1C#N	0	5	-5	4
Cc1ccc(NC(=O)CCCCCN2C(=O)[C@@H]3Cc4ccccc4CN3C2=O)c(Cl)c1	x	-17	17	-12
CCN(Cc1ccccc1)S(=O)(=O)c1ccc(C(=O)N(CCCN(C)C)c2nc3cc4c(cc3s2)OCCO4)cc1	-1	-12	12	42*
CCCCOc1ccc(C(=O)NCC(=O)NC2CCCCC2)cc1	-1	12	-12	5
COc1ccc(CNC(=O)CCSCc2cccc(F)c2)cc1	1	-12	12	-7
O=C(CCCN1C(=O)S/C(=C\c2ccccc2)C1=O)NNC(=O)c1ccccc1O	3	-23	23	1
Cc1cccc2sc(NC(=O)c3ccc(Cl)s3)nc12	0	-76	76*	1
COc1cc(OC)cc(-c2c(-c3cccs3)c3cc(-c4ccc5c(c4)OCCO5)ccc3n2C)c1	1	-78	78*	1
